In ChEMBL document CHEMBL4706639, “Discovery of Novel Azetidine Amides as Potent Small-Molecule STAT3 Inhibitors” (J Med Chem, 2021):
The source made the active and inactive calls. The calls are words filed in the database; no cut-off is given here.

How the values were obtained:
[1] = biological target: T1, Signal transducer and activator of transcription 1 (Mus musculus) (UniProt P42225); test: Inhibition of oligonucleotide [32P]-labelled 5'-AGCITCATTTCCCGTAAATCCCTA probe binding to STAT1 homodimer in mouse NIH3T3 nuclear extract at 10 uM preincubated for 30 mins followed by hSIE probe addition by EMSA analysis
T1 sequence (whole entry): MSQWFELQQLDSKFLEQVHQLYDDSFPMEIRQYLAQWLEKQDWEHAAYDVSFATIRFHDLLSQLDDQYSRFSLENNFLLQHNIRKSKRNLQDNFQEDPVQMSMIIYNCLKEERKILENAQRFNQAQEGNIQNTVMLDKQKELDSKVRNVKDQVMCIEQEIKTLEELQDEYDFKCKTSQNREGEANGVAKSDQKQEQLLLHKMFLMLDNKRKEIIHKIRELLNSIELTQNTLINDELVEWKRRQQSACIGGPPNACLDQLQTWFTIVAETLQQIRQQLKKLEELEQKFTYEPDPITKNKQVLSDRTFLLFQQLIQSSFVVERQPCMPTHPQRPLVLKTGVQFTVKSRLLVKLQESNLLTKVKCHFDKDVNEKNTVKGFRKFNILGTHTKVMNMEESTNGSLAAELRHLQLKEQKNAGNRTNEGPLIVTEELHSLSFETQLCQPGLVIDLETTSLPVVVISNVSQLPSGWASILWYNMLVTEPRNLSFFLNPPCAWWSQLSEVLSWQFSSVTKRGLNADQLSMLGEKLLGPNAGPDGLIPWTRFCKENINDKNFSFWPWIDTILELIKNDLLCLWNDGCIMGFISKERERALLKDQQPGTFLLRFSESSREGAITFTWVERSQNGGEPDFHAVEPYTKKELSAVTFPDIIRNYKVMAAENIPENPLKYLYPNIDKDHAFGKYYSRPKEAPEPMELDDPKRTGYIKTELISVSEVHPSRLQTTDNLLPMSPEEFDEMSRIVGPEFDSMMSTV

NIH3T3 = test: Inhibition of oligonucleotide [32P]-labelled 5'-AGATTTCTAGGAATTCAA probe binding to STAT5 homodimer in mouse NIH3T3 nuclear extract at 10 uM preincubated for 30 mins followed by MGFe probe addition by EMSA analysis
[2] = biological target: T2, Signal transducer and activator of transcription 3 (Mus musculus, UniProt P42227); test: Inhibition of oligonucleotide [32P]-labelled 5'-AGCITCATTTCCCGTAAATCCCTA probe binding to STAT3 SH2 domain in mouse NIH3T3/v-Src nuclear extract preincubated for 30 mins followed by hSIE probe addition by EMSA analysis; format: subcellular, Nucleus
[3] = biological target: T2, Signal transducer and activator of transcription 3; test: Inhibition of oligonucleotide [32P]-labelled 5'-AGCITCATTTCCCGTAAATCCCTA probe binding to STAT3 SH2 domain (unknown origin) preincubated for 30 mins followed by hSIE probe addition by EMSA analysis
MCF7 = test: Antiproliferative activity against human MCF7 cells assessed as reduction in cell viability incubated for 72 hrs by CyQuant assay; format: functional, cell-based; conditions: MCF7, 72 h
MDA-MB-231 [4] = test: Antiproliferative activity against human MDA-MB-231 cells harbouring STAT3 assessed as reduction in cell viability at upto 10 uM incubated for 72 hrs by CyQuant assay; format: functional, cell-based
MDA-MB-231 [5] = test: Antiproliferative activity against human MDA-MB-231 cells assessed as reduction in cell viability incubated for 72 hrs by CyQuant assay; format: functional, cell-based; conditions: MDA-MB-231, 72 h
MDA-MB-468 [6] = test: Antiproliferative activity against human MDA-MB-468 cells harbouring STAT3 assessed as reduction in cell viability incubated for 72 hrs by CyQuant assay; format: functional, cell-based; conditions: MDA-MB-468, 72 h
MCF-10A = test: Cytotoxicity against human MCF-10A cells assessed as reduction in cell viability incubated for 72 hrs by CyQuant assay; format: cell-based
[7] = Inhibition of oligonucleotide [32P]-labelled 5'-AGATTTCTAGGAATTCAA probe binding to STAT5 homodimer in mouse NIH3T3 nuclear extract preincubated for 30 mins followed by MGFe probe addition by EMSA analysis
MDA-MB-468 [8] = test: Antiproliferative activity against human MDA-MB-468 cells harbouring STAT3 assessed as reduction in cell viability at upto 10 uM incubated for 72 hrs by CyQuant assay; format: functional, cell-based; conditions: dose microM <=10, time 72.0 hrs
MDA-MB-231 [9] = test: Anticlonogenic activity against human MDA-MB-231 cells assessed as inhibition of colony formation at 0.5 to 1 uM incubated for 4 hrs by crystal violet staining based assay; format: functional, cell-based; conditions: dose 0.5-1 µM
How it was run: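 MDA-MB-231 cells seeded as single-cell cultures (250 cells per well), treated once the next day with compound at 0–1 μM and grown until large colonies were visible. Colonies stained with crystal violet for 4 h and photographed. Three independent determinations.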

T2 sequence (P42227 whole entry, the tested form may be a part): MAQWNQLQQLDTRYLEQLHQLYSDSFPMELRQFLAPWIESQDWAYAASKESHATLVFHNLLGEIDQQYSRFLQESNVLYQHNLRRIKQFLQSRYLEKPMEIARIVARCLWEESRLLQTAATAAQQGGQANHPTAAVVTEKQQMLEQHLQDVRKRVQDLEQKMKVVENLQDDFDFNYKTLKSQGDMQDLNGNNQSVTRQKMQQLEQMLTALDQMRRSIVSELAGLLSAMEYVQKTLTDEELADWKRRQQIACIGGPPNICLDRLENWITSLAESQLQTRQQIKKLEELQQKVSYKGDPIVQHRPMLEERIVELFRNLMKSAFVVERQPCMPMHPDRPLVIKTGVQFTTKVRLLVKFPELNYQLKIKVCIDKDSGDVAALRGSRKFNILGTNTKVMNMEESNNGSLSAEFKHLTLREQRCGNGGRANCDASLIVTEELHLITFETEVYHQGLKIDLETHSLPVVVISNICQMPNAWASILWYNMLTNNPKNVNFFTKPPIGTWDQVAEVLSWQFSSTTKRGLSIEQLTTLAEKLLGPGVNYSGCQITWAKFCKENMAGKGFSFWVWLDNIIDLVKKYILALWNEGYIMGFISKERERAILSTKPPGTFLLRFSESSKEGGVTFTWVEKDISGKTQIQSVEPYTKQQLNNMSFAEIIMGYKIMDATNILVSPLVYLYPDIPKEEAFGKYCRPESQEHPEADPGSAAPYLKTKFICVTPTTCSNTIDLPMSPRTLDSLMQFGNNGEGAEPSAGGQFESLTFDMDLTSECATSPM

Structure (SMILES)	EC50 (MCF7)	EC50 (MDA-MB-231 [5])	EC50 (MDA-MB-468 [6])	EC50 (MCF-10A)	other results
O=C(O)c1ccc(N(Cc2ccc(C3CCOCC3)cc2)C(=O)[C@H]2CCN2S(=O)(=O)c2c(F)c(F)c(F)c(F)c2F)cc1O					inhibition [1]: Active; inhibition (NIH3T3): Active
O=C(O)c1coc(N(Cc2ccc(C3CCCCC3)cc2)C(=O)[C@H]2CCN2S(=O)(=O)c2c(F)c(F)c(F)c(F)c2F)n1					IC50 [2]: > 5 µM
NC(=O)c1ccc(N(Cc2ccc(C3CCCCC3)cn2)C(=O)[C@H]2CCN2S(=O)(=O)c2c(F)c(F)c(F)c(F)c2F)c(F)c1					IC50 [3]: > 2 µM
COc1ccc(S(=O)(=O)Nc2cc(-c3c(O)ccc4ccccc34)c(O)c3ccccc23)cc1 [C-188-9]	13.8 µM				EC50 (MDA-MB-231 [4]; MDA-MB-231, 72 h): 25.7 µM
O=C(NO)c1ccc(N(Cc2ccc(C3CCCCC3)cc2)C(=O)[C@H]2CCN2S(=O)(=O)c2c(F)c(F)c(F)c(F)c2F)c(F)c1					inhibition [1]: Active; inhibition (NIH3T3): Active
Cn1cnc2cc(N(Cc3ccc(C4CCCCC4)cn3)C(=O)[C@H]3CCN3S(=O)(=O)c3c(F)c(F)c(F)c(F)c3F)ccc2c1=O	3.2 µM	2.1 µM	2.2 µM	4.7 µM	
O=C([C@H]1CCN1S(=O)(=O)c1c(F)c(F)c(F)c(F)c1F)N(Cc1cnc(C2CCCCC2)cn1)c1cc2[nH]ncc2cc1F	4.6 µM	2 µM	2 µM	3.2 µM	
O=C(NO)c1ccc(N(Cc2ccc(C3CCOCC3)cc2)C(=O)[C@H]2CCN2S(=O)(=O)c2c(F)c(F)c(F)c(F)c2F)cc1	> 10 µM	4 µM	2.1 µM	4.3 µM	
O=C([C@H]1CCN1S(=O)(=O)c1c(F)c(F)c(F)c(F)c1F)N(Cc1ccc(C2CCCCC2)cn1)c1ccc2c(=O)[nH]ccc2c1	2.2 µM	1.2 µM	2 µM	2.7 µM	
O=C(O)c1ccc(N(Cc2ccc(C3CCCCC3)cc2)C(=O)[C@H]2CCN2S(=O)(=O)c2c(F)c(F)c(F)c(F)c2F)cc1O					IC50 [7]: 9.3 µM; Activity (MDA-MB-468 [8]): inactive; Activity (MDA-MB-231 [4]; dose microM <=10, time 72.0 hrs): inactive
COC(=O)c1ccc(N(Cc2cnc(C3CCCCC3)cn2)C(=O)[C@H]2CCN2S(=O)(=O)c2c(F)c(F)c(F)c(F)c2F)cc1O	5.7 µM		1.6 µM	3.8 µM	IC50 [2]: 7.5 µM; inhibition (MDA-MB-231 [9]): Active
O=C(O)c1ccc(N(Cc2ccc(C3CCCCC3)cn2)C(=O)[C@H]2CCN2S(=O)(=O)c2c(F)c(F)c(F)c(F)c2F)cn1					IC50 [2]: > 2 µM
O=C(O)c1cc(F)c(N(Cc2ccc(C3CCCCC3)cc2)C(=O)[C@H]2CCN2S(=O)(=O)c2c(F)c(F)c(F)c(F)c2F)cc1O					inhibition [1]: Active; inhibition (NIH3T3): Active
